Measurements pooled from the literature.
Each line is one published result; the experiments were not run side by side.
Target: Homeodomain-interacting protein kinase 2 (HIPK2, Homo sapiens, UniProt Q9H2X6)
Observed: enzyme activity
Action: inhibitor

| SMILES | test | conditions | remaining activity [%] |
| --- | --- | --- | --- |
| CC(C)(C)C(=O)c1sc(NC2CCCCC2)nc1N |  | 10 µM | 79 |
| O=C(O)c1ccc2c(c1)nc(Nc1ccc(Cl)cc1)c1ccncc12 | radiometric | 1 µM | -1 |
| Oc1cccc(-c2nc(N3CCOCC3)c3oc4ncccc4c3n2)c1 |  | 10 µM | 18 |
| O=C(Nc1cnn(-c2csc(C(=O)NC3COC3)c2)c1)Nc1c(F)cccc1Cl |  | 5 µM | 92.6 |
| O=C(O)c1ccc2c(c1)nc(NCCc1ccccc1)c1ncncc12 | radiometric | 1 µM | 7 |
| COc1cc(Cl)c(C(=O)N[C@@H](CN[C@H]2CC[C@@H](N)CC2)Cc2ccc(C#N)cc2)cc1-c1ccc(CN[C@H](C)c2ccc(C)cc2)o1 |  | 1 µM | 105 |
| Nc1nc(Nc2ccccc2)sc1C(=O)c1c(F)cccc1F |  | 10 µM | 16 |
| Cc1ccc(C(=O)Nc2ccc(CN3CCN(C)CC3)c(C(F)(F)F)c2)cc1C#Cc1cnc2cccnn12 |  | 23.5 nM | 100 |
| O=C(O)c1ccc2c(c1)nc(Nc1ccc(Cl)cc1)c1ncncc12 | radiometric | 1 µM | -2 |
| CC(C)(C)c1nc(-c2cccc(NS(=O)(=O)c3c(F)cccc3F)c2F)c(-c2ccnc(N)n2)s1 | radiometric | 1 µM | 80 |
| O=C(O)c1ccc2c(c1)nc(Nc1ccc(F)c(Cl)c1)c1ccncc12 | radiometric | 1 µM | 1 |
| CCCOc1ccc(OC)c(F)c1C(=O)c1ccc(C(=O)N[C@@H]2CNC[C@H]2NC(=O)c2ccc3[nH]ncc3c2)cc1 |  | 10 µM | 94 |
